# Measured values: the RNAGym collection of RNA variant scans (doi:10.1002/anie.201605470)
# B1: Osa-1-4 twister ribozyme (parent)
# chain: CCGCCUAACACUGCCAAUGCCGGUCCCAAGCCCGGAUAAAAGUGGAGGGGGCGG
# Variants of: B1
# Assay: self-cleavage, relative activity (ratio to wild type); higher = more cleavage; co-transcriptional
# Outline: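 A DNA template for a 54-nucleotide Oryza sativa twister ribozyme was synthesised with 97 % wild-type base and 1 % of each other base at the 48 positions downstream of the cleavage site. It was transcribed in vitro for 2 h at 37 °C, allowing co-transcriptional self-cleavage, then reverse-transcribed with a template-switching oligonucleotide, PCR-amplified and deep-sequenced. Cleavage status was scored from reads with or without upstream sequence. Relative activity is fraction cleaved normalised to wild type.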
row,Variant,self-cleavage
1,CCGCCUAACACUGCCAAUGCCGGUCCCAAGACCGGAUAAGAGUGGAGGGGGCGG [A40G C31A],0.03
2,CCGCCUAACACUGCCAAUGCCGGUCCCAAGUCCGGAUAAGAGUGGAGGGGGCGG [A40G C31U],0.16
3,CCGCCUAACACUGCCAAUGCCGGUCCCAAGGCCGGAUAAGAGUGGAGGGGGCGG [A40G C31G],0.08
4,CCGCCUAACACUGCCAAUGCCGAUCCCAAGCCCGGAUAAGAGUGGAGGGGGCGG [A40G G23A],0.12
5,CCGCCUAACACUGCCAAUGCCGUUCCCAAGCCCGGAUAAGAGUGGAGGGGGCGG [A40G G23U],0.05
6,CCGCCUAACACUGCCAAUGCCGCUCCCAAGCCCGGAUAAGAGUGGAGGGGGCGG [A40G G23C],0.06
7,CCGCCUAACACUGCCAAUGCCGGUCCCAAGCCCGGAUAAGAGUGGAGGGCGCGG [A40G G50C],0.29
8,CCGCCUAACACUGCCAAUGCCGGUCCCAAGCCCGGAUAAGAGUGGAGGGUGCGG [A40G G50U],0.54
9,CCGCCUAACACUGCCAAUGCCGGUCCCAAGCCCGGAUAAGAGUGGAGGGAGCGG [A40G G50A],0.43
10,CCGCCUAACACUGCCAAUGCCGGUCCCAAGCCCGGAUAAGAAUGGAGGGGGCGG [A40G G42A],0.14
11,CCGCCUAACACUGCCAAUGCCGGUCCCAAGCCCGGAUAAGAUUGGAGGGGGCGG [A40G G42U],0.07
12,CCGCCUAACACUGCCAAUGCCGGUCCCAAGCCCGGAUAAGACUGGAGGGGGCGG [A40G G42C],0.13
13,CCGCCUAACACUGCCAAGGCCGGUCCCAAGCCCGGAUAAGAGUGGAGGGGGCGG [A40G U18G],0.76
14,CCGCCUAACACUGCCAACGCCGGUCCCAAGCCCGGAUAAGAGUGGAGGGGGCGG [A40G U18C],0.72
15,CCGCCUAACACUGCCAAAGCCGGUCCCAAGCCCGGAUAAGAGUGGAGGGGGCGG [A40G U18A],0.88
16,CCGCCUAACACUGCCAAUGCCGGUCCCAAGCCCGGAUAAGAGUGGAGGGGCCGG [A40G G51C],0.07
17,CCGCCUAACACUGCCAAUGCCGGUCCCAAGCCCGGAUAAGAGUGGAGGGGUCGG [A40G G51U],0.12
18,CCGCCUAACACUGCCAAUGCCGGUCCCAAGCCCGGAUAAGAGUGGAGGGGACGG [A40G G51A],0.25
19,CCGCCUAACACUGCCAAUGCCGGUCCCAAGCCCGGAUAAGAGUGGAGAGGGCGG [A40G G48A],0.08
20,CCGCCUAACACUGCCAAUGCCGGUCCCAAGCCCGGAUAAGAGUGGAGUGGGCGG [A40G G48U],0.06
21,CCGCCUAACACUGCCAAUGCCGGUCCCAAGCCCGGAUAAGAGUGGAGCGGGCGG [A40G G48C],0.08
22,CCGCCUAUCACUGCCAAUGCCGGUCCCAAGCCCGGAUAAUAGUGGAGGGGGCGG [A40U A8U],0.07
23,CCGCCUACCACUGCCAAUGCCGGUCCCAAGCCCGGAUAAUAGUGGAGGGGGCGG [A40U A8C],0.05
24,CCGCCUAGCACUGCCAAUGCCGGUCCCAAGCCCGGAUAAUAGUGGAGGGGGCGG [A40U A8G],0.15
25,CCGCCUAACACUGCCAAUGCCGGUCCCAAGCCCGGAUAAUAGUGGAGGGGGCGG [A40U],0.85

row,Variant,self-cleavage
1,CCGCCUAACACUGCCAAUGCCGGUCCCAAGCCCGGAUAAGAGCGGAGGGGGCGG [A40G U43C],0.14
2,CCGCCUAACACUGCCAAUGCCGGUCCCAAGCCCGGAUAAGAGAGGAGGGGGCGG [A40G U43A],0.21
3,CCGCCUAACACUGCCAAUGCCGGUCCCAAGCCCGGAUAAGAGGGGAGGGGGCGG [A40G U43G],0.19
4,CCGCCUAACACCGCCAAUGCCGGUCCCAAGCCCGGAUAAGAGUGGAGGGGGCGG [A40G U12C],0.79
5,CCGCCUAACACGGCCAAUGCCGGUCCCAAGCCCGGAUAAGAGUGGAGGGGGCGG [A40G U12G],0.28
6,CCGCCUAACACAGCCAAUGCCGGUCCCAAGCCCGGAUAAGAGUGGAGGGGGCGG [A40G U12A],0.75
7,CCGCCUAACACUGCCAAUGCCGGUCCCAAGCCCGGAUAAGAGUGGAGGGGGCAG [A40G G53A],0.2
8,CCGCCUAACACUGCCAAUGCCGGUCCCAAGCCCGGAUAAGAGUGGAGGGGGCUG [A40G G53U],0.12
9,CCGCCUAACACUGCCAAUGCCGGUCCCAAGCCCGGAUAAGAGUGGAGGGGGCCG [A40G G53C],0.08
10,CCGCCUAACACUGCCAAUGCCGGUCCCAAGCCCGGAUAAGAGUGGAGGCGGCGG [A40G G49C],0.07
11,CCGCCUAACACUGCCAAUGCCGGUCCCAAGCCCGGAUAAGAGUGGAGGUGGCGG [A40G G49U],0.09
12,CCGCCUAACACUGCCAAUGCCGGUCCCAAGCCCGGAUAAGAGUGGAGGAGGCGG [A40G G49A],0.09
13,CCGCCUAACACUGCCAAUGCCCGUCCCAAGCCCGGAUAAGAGUGGAGGGGGCGG [A40G G22C],0.06
14,CCGCCUAACACUGCCAAUGCCAGUCCCAAGCCCGGAUAAGAGUGGAGGGGGCGG [A40G G22A],0.46
15,CCGCCUAACACUGCCAAUGCCUGUCCCAAGCCCGGAUAAGAGUGGAGGGGGCGG [A40G G22U],0.16
16,CCGCCUAACACUGCCAAUGCCGGUCCCAAGCCGGGAUAAGAGUGGAGGGGGCGG [A40G C33G],0.06
17,CCGCCUAACACUGCCAAUGCCGGUCCCAAGCCAGGAUAAGAGUGGAGGGGGCGG [A40G C33A],0.08
18,CCGCCUAACACUGCCAAUGCCGGUCCCAAGCCUGGAUAAGAGUGGAGGGGGCGG [A40G C33U],0.15
19,CCGCCUGACACUGCCAAUGCCGGUCCCAAGCCCGGAUAAUAGUGGAGGGGGCGG [A40U A7G],0.13
20,CCGCCUCACACUGCCAAUGCCGGUCCCAAGCCCGGAUAAUAGUGGAGGGGGCGG [A40U A7C],0.04
21,CCGCCUUACACUGCCAAUGCCGGUCCCAAGCCCGGAUAAUAGUGGAGGGGGCGG [A40U A7U],0.08
22,CCGCCUAACACUGCCAAUGCCGGUCCCAAGCCCGGACAAGAGUGGAGGGGGCGG [A40G U37C],0.9
23,CCGCCUAACACUGCCAAUGCCGGUCCCAAGCCCGGAAAAGAGUGGAGGGGGCGG [A40G U37A],0.91
24,CCGCCUAACACUGCCAAUGCCGGUCCCAAGCCCGGAGAAGAGUGGAGGGGGCGG [A40G U37G],1.02
